TRPC4 block = inhibitors of mouse TRPC4 channel, primary screen, Fluo4 calcium, HEK293 TRPC4beta/mu-opioid cells; DAMGO-evoked Fluo4 calcium flux; active compounds read low; Short transient receptor potential channel 4 (Mus musculus), Q9QUQ5; 0.39% of 300,000 active; AID 2247, 2010; B-score at 10 µM;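 active = B-score over 3 SD under the library average, no early fluorescence shift, positive overall ratio signal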
Target sequence (Q9QUQ5 whole entry, looked up): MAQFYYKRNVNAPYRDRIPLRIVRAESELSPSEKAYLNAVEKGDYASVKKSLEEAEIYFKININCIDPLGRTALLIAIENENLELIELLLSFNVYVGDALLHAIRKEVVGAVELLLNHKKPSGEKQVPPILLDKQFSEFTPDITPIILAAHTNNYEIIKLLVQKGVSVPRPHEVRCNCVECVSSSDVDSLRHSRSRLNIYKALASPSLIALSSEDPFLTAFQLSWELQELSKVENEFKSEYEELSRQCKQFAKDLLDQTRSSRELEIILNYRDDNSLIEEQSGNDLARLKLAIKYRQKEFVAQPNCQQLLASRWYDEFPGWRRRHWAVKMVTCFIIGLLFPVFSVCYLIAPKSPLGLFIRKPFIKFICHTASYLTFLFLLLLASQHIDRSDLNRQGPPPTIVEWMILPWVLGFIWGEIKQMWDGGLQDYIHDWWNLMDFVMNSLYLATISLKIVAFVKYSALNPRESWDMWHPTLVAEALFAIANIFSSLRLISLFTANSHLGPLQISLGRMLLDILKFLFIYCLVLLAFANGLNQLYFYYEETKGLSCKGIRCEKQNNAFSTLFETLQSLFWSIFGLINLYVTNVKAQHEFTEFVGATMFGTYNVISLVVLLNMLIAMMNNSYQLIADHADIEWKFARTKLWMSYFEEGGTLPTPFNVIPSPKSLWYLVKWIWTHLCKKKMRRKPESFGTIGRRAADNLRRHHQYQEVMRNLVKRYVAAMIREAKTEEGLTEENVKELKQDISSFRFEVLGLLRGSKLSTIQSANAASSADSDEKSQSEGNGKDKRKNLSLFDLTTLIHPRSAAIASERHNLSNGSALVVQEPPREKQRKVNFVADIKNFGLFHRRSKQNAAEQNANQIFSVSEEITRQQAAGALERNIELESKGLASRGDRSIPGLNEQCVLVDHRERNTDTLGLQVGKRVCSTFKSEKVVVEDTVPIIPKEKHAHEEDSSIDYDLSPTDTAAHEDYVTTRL
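Material: HEK293 cells with stable TRPC4beta plus mu-opioid receptor expression; probe or stimulus: DAMGO in two steps, submaximal then maximal; technique: Fluo4 calcium fluorescence by kinetic imaging, 5 s 1 Hz baseline; measure: integrated fluorescence ratio relative to baseline, converted to per-well B score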
TRPC4 agonist = activators of mouse TRPC4 channel, primary screen, Fluo4 calcium, HEK293 TRPC4beta/mu-opioid cells; 0.49% of 310,000 active; B-score at 10 µM; Fluo4 calcium fluorescence; active compounds read high; Short transient receptor potential channel 4 (Mus musculus), Q9QUQ5;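 active = B-score above 5 SD of library B-scores, and initial fluorescence ratio not above library mean plus 5 SD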;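 note: positive B-score marks a calcium rise read as TRPC4 activation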
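Material: TRPC4beta and mu-opioid receptor HEK293 stable cells | Incubation: 45 min room-temperature Fluo4 loading, 110 s read | Detection: Kinetic Fluo4 calcium fluorescence | Measure: Integrated baseline-normalised fluorescence ratio, converted to per-well B score | Benchmarks: Low control buffer alone, high control maximal DAMGO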
Kir21 inh = inhibitors of mouse Kir2.1 inward-rectifier potassium channel; Inward rectifier potassium channel 2 (Mus musculus), P35561; HEK293-Kir2.1, FluxOR thallium flux fluorescence; active compounds read low; B-score at 10 µM; 0.85% of 310,000 active;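 active = fluorescence ratio B-score at or below minus 3 SD of library scores, with starting-brightness B-score within 2 SD, cut at about -4.2 in these data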;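 note: channel flux triggered by added potassium and thallium sulfate stimulus; B-score of peak minus minimum fluorescence over baseline after thallium stimulus; more negative B-score means stronger Kir2.1 block with less thallium influx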
TRPC6 inhibitor = mouse TRPC6 channel inhibitors, primary screen, cell-based, HEK293, membrane potential dye. 1.1% of 310,000 active. Short transient receptor potential channel 6 (Mus musculus), Q61143. B-score at 10 µM. ACh-evoked depolarization; active compounds read low;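 active = B-score under library mean minus 3 SD, initial fluorescence not abnormally high, positive integrated signal ratio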;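 note: B-score derived from integrated fluorescence ratio over the kinetic read; more negative B-score means stronger inhibition of depolarization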
TRPC6 activator = mouse TRPC6 channel activators, primary screen, cell-based, HEK293, membrane potential dye; Short transient receptor potential channel 6 (Mus musculus), Q61143; HEK293-TRPC6 membrane potential dye fluorescence; active compounds read high; B-score at 10 µM; 0.13% of 310,000 active;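 active = B-score of the integrated fluorescence ratio above library mean plus 3 SD, and starting fluorescence ratio within library mean plus 5 SD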;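 note: higher score means more depolarization so channel activation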
TRPC4 potent = positive allosteric modulators of TRPC4, primary screen, cell-based, mouse TRPC4beta, HEK293 mu-opioid, Fluo-4 calcium; Short transient receptor potential channel 4 (Mus musculus), Q9QUQ5; DAMGO EC20, Fluo-4 Ca2+ flux; active compounds read high; B-score at 10 µM; 0.42% of 310,000 active;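 active = B-score of calcium response area above 5 SD of library B-scores, with initial fluorescence ratio within 5 SD of library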;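 note: B-score of integrated fluorescence ratio over time as area under calcium response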
Starred values were filed as active, the others as inactive; i = inactive. Most compounds without a hit are left out; they make up all but 2.9% or so of the library.

SMILES | TRPC4 block | TRPC4 agonist | Kir21 inh | TRPC6 inhibitor | TRPC6 activator | TRPC4 potent
CC1CCCCN1S(=O)(=O)c1cccc2nonc12 (stereo not given) | i | i | -0.69 | i | i | i
COC(=O)CC(N)c1ccc(Br)cc1 (stereo not given) | i | i | 0.35 | i | i | i
CCOc1ccc(-c2nc(S(=O)(=O)c3ccccc3)c(N3CCC(C(N)=O)CC3)o2)cc1 | i | i | -1.1 | i | i | i
COCCCNCCCCOc1ccccc1-c1ccccc1 | i | i | -4.5* | i | i | i
O=C(c1ccc(OC2CCN(Cc3cccc(F)c3)CC2)cc1)N1CCCCC1 | i | i | -2 | i | i | i
CN(C)CC1CCCCC1OC(=O)c1ccc(Br)cc1 (stereo not given) | -6* | i | -1.9 | i | i | i
Cc1nc(N=C(N)N)nc2ccccc12 | i | i | 0.44 | i | i | i
CC(C)c1[nH]nc2c1C(c1ccco1)C(C#N)=C(N)O2 (stereo not given) | i | i | -0.65 | i | i | i
CCCCN(CC)CCNC(=O)c1cc2c(=O)n(C)c3ccccc3c2s1 | i | i | 1.1 | i | i | 16*
CC(Nc1ccc(Br)cn1)c1cc(Cl)ccc1O (stereo not given) | i | i | -2.2 | i | i | i
CN(Cc1ccc(Cl)cc1)C(=O)c1ccc2ccccc2n1 | i | i | 0.04 | i | i | i
O=C(COC(=O)CNC(=O)c1ccccc1F)Nc1cccnc1Cl | i | i | 1.9 | i | i | i
CC(C)Oc1ccccc1OCCN(C)C | i | i | -1.9 | i | i | i
COC(=O)c1[nH]c2ccc(C)cc2c1NS(=O)(=O)c1ccc(F)cc1 | i | i | -5.3* | i | i | i
CN(C)CC(CCC(CN(C)C)C(O)(c1ccccc1)c1ccccc1)C(O)(c1ccccc1)c1ccccc1 (stereo not given) | -8* | i | -5.6* | i | i | i
CCC1CCCCN1S(=O)(=O)c1ccc(C(=O)N(CCCN(C)C)c2nc3cc4c(cc3s2)OCO4)cc1 (stereo not given) | i | 130* | -0.72 | i | i | i
CC(C)Cc1cc(C(=O)Nc2cc(C(F)(F)F)ccc2Cl)no1 | i | i | -0.98 | i | i | 10*
Nc1[nH]n2c(=O)cc(-c3ccccc3)nc2c1N=Nc1ccc(S(N)(=O)=O)cc1 | i | i | 1.2 | i | i | i
O=C(Nc1ccc2c(c1)OCO2)NC1CCN(Cc2ccccc2)CC1 | i | i | -1.3 | i | i | i
CCOC(=O)c1cnc2c(Cl)c(Cl)ccc2c1NCCN1CCOCC1 | i | i | -0.02 | i | i | i
CC1CC(C)CN(CCCNC(=O)c2ccc3c(c2)NC(=O)CS3)C1 (stereo not given) | i | 69* | -0.97 | i | i | i
CCN(CC(=O)NC(C)C)C(=O)Cc1ccc(C)c(C)c1 | i | i | -0.13 | i | i | i
COc1cccc(NC(=O)c2ccc(NCCCN3CC(C)CC(C)C3)c([N+](=O)[O-])c2)c1 (stereo not given) | i | i | 0.99 | i | i | 14*
O=C(NCC1CCCO1)C(=O)N/N=C/c1cccc(Cl)c1 (stereo not given) | i | i | 0.64 | i | i | i
COc1ccc(CC(NC(C)=O)C(=O)NC2CCN(c3nnnn3-c3ccccc3)CC2)cc1OC (stereo not given) | i | i | -0.08 | i | i | i
SMILES | TRPC4 block | TRPC4 agonist | Kir21 inh | TRPC6 inhibitor | TRPC6 activator | TRPC4 potent
COc1ccc(Cn2nnnc2C(c2cc3cc(C)ccc3[nH]c2=O)N2CCN(C)CC2)cc1 (stereo not given) | -7* | i | 0.06 | i | i | i
Cc1ccccc1Cn1c(CN2CCc3ccccc3C2)nc2c1c(=O)n(C)c(=O)n2C | i | 52* | -1.3 | i | i | 119*
CC12CN3CC(C)(CN(C1)C3c1ccc(Cl)cc1Cl)C2O (stereo not given) | -6* | 48* | -0.57 | i | i | i
Cc1ccc(-c2ccc(/C=N/O)o2)cc1[N+](=O)[O-] | i | i | 0.02 | i | i | i
CCCN(CCC)CCCNS(=O)(=O)c1cc(Br)cc2c1N(C(C)=O)CC2 | i | 62* | -1.5 | i | i | i
NS(=O)(=O)c1ccc(NC(=O)COC(=O)CCc2ccc(S(=O)(=O)N3CCOCC3)cc2)cc1 | i | i | 1.1 | i | i | i
CNC(=S)N/N=C/c1cn(Cc2ccc(F)cc2)c2ccccc12 | i | i | -0.52 | i | i | 11*
CCCCN(CC)S(=O)(=O)c1ccc2c(c1)n(C)c(=O)c(=O)n2C | i | i | 0.01 | i | i | i
O=C1Nc2ccccc2C(=O)C1(Cl)Cc1ccccc1 (stereo not given) | i | i | -5.2* | i | i | i
Cc1sc2ncnc(N3CCN(Cc4ccccc4)CC3)c2c1-c1ccc(F)cc1 | i | i | 0.22 | i | i | i
CN(NS(=O)(=O)c1ccc(Cl)cc1)c1ncc(C(F)(F)F)cc1Cl | i | i | -6.4* | i | i | i
O=C(CCNC(=O)C1CCN(S(=O)(=O)c2ccccc2)CC1)Nc1ccccc1 | i | i | -0.91 | i | i | i
Cc1ccccc1C(=O)NNC(=S)NC(=O)c1ccc(Cl)cc1Cl | i | 249* | 1.4 | i | i | i
Cc1nn(C(=O)c2ccco2)c(C)c1Sc1ccccc1 | i | i | -0.35 | i | i | i
CCOc1ccc(S(=O)(=O)N2CCC(C(=O)NCc3ccncc3)CC2)cc1Cl | i | i | 1.6 | i | i | i
CC1CN(C(=O)CCNS(=O)(=O)c2ccc(Br)cc2)CC(C)O1 (stereo not given) | i | i | 0 | i | i | i
O=C(NCc1ccccc1)C1CC(=O)N(C2CCCCC2)C1 (stereo not given) | i | i | -0.18 | i | i | i
